Experimental findings from ChEMBL document CHEMBL3045023, “Design, synthesis, and antiviral activity evaluation of phenanthrene-based antofine derivatives” (2012) are described below.

Common to all, as to format: functional
Assay [1] has as its system Tobacco mosaic virus. In words: Antiviral activity against Tobacco mosaic virus (TMV) inoculation on Nicotiana tabacum L. whole leaves assessed as virus infection protective effect at 500 ug/mL measured 3 to 4 days post inoculation. The essentials:
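On N. tabacum L. leaves of the same age, compound was smeared on the left half and solvent on the right half as control. After 12 h, leaves were dusted with silicon carbide, brush-inoculated with TMV (6 × 10−3 mg/mL), then washed. Local lesions were counted 3–4 days later, in triplicate. Inhibition % was calculated from average lesion numbers versus control.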

The test system of assay [2] is Tobacco mosaic virus. In words: Antiviral activity against Tobacco mosaic virus (TMV) inoculation on Nicotiana tabacum L. whole leaves assessed as virus infection curative effect at 500 ug/mL measured 3 to 4 days post inoculation. The essentials:
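Whole N. tabacum L. leaves of the same age were inoculated with TMV (6.0 × 10−3 mg/mL), then washed and dried. Compound was then smeared on the left half and solvent on the right half as control. Local lesions were counted 3–4 days post-inoculation, in triplicate. Inhibition % was calculated from average lesion numbers versus control.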

The test system of assay [3] is Tobacco mosaic virus. The assay is described as follows: Antiviral activity against Tobacco mosaic virus (TMV) inoculation on Nicotiana tabacum L. whole leaves assessed as virus inactivation effect at 500 ug/mL measured 3 to 4 days post inoculation. The essentials:
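TMV was mixed with an equal volume of compound solution for 30 min. The mixture was inoculated on the left half of N. tabacum L. leaves, and virus mixed with solvent on the right half as control. Local lesions were recorded 3–4 days post-inoculation, in triplicate. Inhibition % was calculated from average lesion numbers versus control.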

Assay [4] deals with Tobacco mosaic virus. In words: Antiviral activity against Tobacco mosaic virus (TMV) assessed as inhibition of viral growth at 500 ug/mL. Particulars: read-out: GI. Summed up:
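Leaves of 5–6-growth-stage tobacco were rub-inoculated with TMV juice (5.88 × 10−2 μg/mL), then cut into halves along the main vein. One half was immersed in 500 μg/mL compound and the other in double-distilled water, each for 20 min. Halves were cultured at 25 °C for 72 h, with at least 3 replicates. Inhibition % = (control − treated average lesion number)/control × 100.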

As to `CCN(CC)C(=O)[C@@H]1CCCN1Cc1c(Br)c2cc(OC)c(OC)cc2c2cc(OC)c(OC)cc12`, the Activity with Tobacco mosaic virus [1] was 25.3%; in the assay with Tobacco mosaic virus [2], 21.6%; in the assay on Tobacco mosaic virus [3], 22%. The inhibition of growth at 500 µg/mL in the assay on Tobacco mosaic virus [4] is 17.2%.
The matching figures for `COC(=O)[C@@H]1CCCN1Cc1c(Br)c2cc(OC)c(OC)cc2c2cc(OC)c(OC)cc12`: 33.3%, 27.8%, 21.4% and 19.6%.
For the compound `COc1cc2cc(C(=O)N3CCCCC3)c3cc(OC)c(OC)cc3c2cc1OC`, the Activity in the assay on Tobacco mosaic virus [1] came out at 30.6%; in the assay on Tobacco mosaic virus [2], 28.9%; in the assay on Tobacco mosaic virus [3], 24.5%. Moreover, the inhibition of growth at 500 µg/mL in the assay on Tobacco mosaic virus [4] is 32.5%.
The matching figures for `COc1cc2c(Br)c(CBr)c3cc(OC)c(OC)cc3c2cc1OC`: 5.2%, 1.8%, 4.3% and 6.1%.
The matching figures for `CCN(CC)C(=O)[C@@H]1CCCN1Cc1c(Br)c2ccc(OC)cc2c2cc(OC)c(OC)cc12`: 16.8%, 8.9%, 23.7% and 12.5%.
`CC(=O)N1CN(C(C)=O)C(=O)NC1=O`: the inhibition of growth at 500 µg/mL in the assay with Tobacco mosaic virus [4] was 50%.
For `CCN(CC)C(=O)[C@@H]1CCCCN1Cc1c(Br)c2cc(OC)c(OC)cc2c2cc(OC)c(OC)cc12`, the values for the Activity with Tobacco mosaic virus [1], in the assay on Tobacco mosaic virus [2] and in the assay with Tobacco mosaic virus [3] were 28.5%, 26.3% and 21.5%, respectively. Moreover, the inhibition of growth at 500 µg/mL in the assay on Tobacco mosaic virus [4] is 19.7%.
The like results for `COc1cc2c(Br)c(CN3CCC[C@H]3C(=O)O)c3cc(OC)c(OC)cc3c2cc1OC` were, in that order, 10.2%, 13.5%, 17% and 20.4%.
As for `CCN(CC)C(=O)[C@@H]1CCCN1Cc1c(Br)c2ccc(OC)c(Br)c2c2cc(OC)c(OC)cc12`, the Activity stood at 15.3% in the assay with Tobacco mosaic virus [1], 22.3% in the assay on Tobacco mosaic virus [2] and 17.8% in the assay with Tobacco mosaic virus [3]. Further, the inhibition of growth at 500 µg/mL in the assay with Tobacco mosaic virus [4] came out at 19.6%.
The matching figures for `COc1cc2cc(CN3CCC[C@H]3CO)c3cc(OC)c(OC)cc3c2cc1OC`: 25.2%, 23.5%, 17.4% and 15.9%.
For `CCN(CC)C(=O)[C@@H]1CCCN1Cc1c(Br)c2cc(OC)c(OC)cc2c2c(Br)c(OC)ccc12`, the Activity is listed as 26.1% in the assay on Tobacco mosaic virus [1], 23.5% in the assay on Tobacco mosaic virus [2] and 20.7% in the assay with Tobacco mosaic virus [3]. In the assay with Tobacco mosaic virus [4], the inhibition of growth at 500 µg/mL stood at 32.5%.
The matching figures for `COc1cc2cc(C(=O)N3CCC[C@H]3C(N)=O)c3cc(OC)c(OC)cc3c2cc1OC`: 24.3%, 23.5%, 25.3% and 27%.
The matching figures for `COc1cc2cc(CN3CCCCC3)c3cc(OC)c(OC)cc3c2cc1OC`: 35.9%, 35.2%, 30% and 38.4%.
The matching figures for `CCN(CC)C(=O)[C@@H]1CCCN1Cc1c(Br)c2cc(OC)c(OC)cc2c2cc(OC)ccc12`: 18.9%, 14.2%, 15.7% and 23.5%.
`COc1ccc2c(Br)c(CN3CCC[C@H]3C(N)=O)c3cc(OC)c(OC)cc3c2c1`: the figures for the Activity in the assay on Tobacco mosaic virus [1], in the assay on Tobacco mosaic virus [2] and in the assay with Tobacco mosaic virus [3] were 32.4%, 30.7% and 12.3%, respectively. In addition, the inhibition of growth at 500 µg/mL in the assay on Tobacco mosaic virus [4] was 35.5%.
The like results for `CCN(CC)C(=O)[C@H]1CCCCN1Cc1c(Br)c2cc(OC)c(OC)cc2c2cc(OC)ccc12` were, in that order, 21.3%, 17.6%, 15.4% and 12.1%.
`COc1ccc2c(CN3CCC[C@H]3C#N)c(Br)c3cc(OC)c(OC)cc3c2c1`: the values for the Activity with Tobacco mosaic virus [1], in the assay on Tobacco mosaic virus [2] and with Tobacco mosaic virus [3] were 15.3%, 20.5% and 12.6%, respectively. In the assay on Tobacco mosaic virus [4], the inhibition of growth at 500 µg/mL was found to be 22.7%.
In the case of `O=C1NCNC(=O)N1`, the inhibition of growth at 500 µg/mL with Tobacco mosaic virus [4] is 50%.
Regarding `COc1cc2cc(CN3C(=O)CC[C@H]3C(=O)OC(C)(C)C)c3cc(OC)c(OC)cc3c2cc1OC`, the figures for the Activity in the assay with Tobacco mosaic virus [1], in the assay with Tobacco mosaic virus [2] and in the assay on Tobacco mosaic virus [3] were 23.5%, 16.8% and 27.1%, respectively. In addition, in the assay with Tobacco mosaic virus [4], the inhibition of growth at 500 µg/mL was found to be 14.2%.
The like results for `COc1ccc(/C=C(/C(=O)N2CCC[C@H]2CO)c2ccc(OC)c(OC)c2)cc1OC` were, in that order, 19.3%, 18.1%, 20.9% and 11.7%.
The like results for `COc1cc2cc(C(=O)N3CCC[C@H]3CBr)c3cc(OC)c(OC)cc3c2cc1OC` were, in that order, 36.9%, 26.7%, 27.6% and 21.9%.
The like results for `COc1ccc2c(CN3CCC[C@H]3C(N)=O)c(Br)c3cc(OC)c(OC)cc3c2c1` were, in that order, 0%, 5.6%, 14.5% and 0%.
Take `COc1cc2cc(C(=O)N3CCC[C@H]3CO)c3cc(OC)c(OC)cc3c2cc1OC`: the Activity with Tobacco mosaic virus [1] amounted to 25.6%; in the assay on Tobacco mosaic virus [2], 30.2%; in the assay on Tobacco mosaic virus [3], 29.5%. In the assay with Tobacco mosaic virus [4], the inhibition of growth at 500 µg/mL stood at 32.8%.
For the compound `COc1cc2cc(CN3C(=O)CC[C@H]3C(=O)O)c3cc(OC)c(OC)cc3c2cc1OC`, the Activity worked out at 35.3% in the assay with Tobacco mosaic virus [1], 25.6% in the assay with Tobacco mosaic virus [2] and 33.7% in the assay with Tobacco mosaic virus [3]. The inhibition of growth at 500 µg/mL with Tobacco mosaic virus [4] amounted to 32.4%.
On to `COc1cc2cc(C(=O)N3CCC[C@H]3C#N)c3cc(OC)c(OC)cc3c2cc1OC`, for which the Activity in the assay on Tobacco mosaic virus [1] was 10.3%; in the assay on Tobacco mosaic virus [2], 15.6%; with Tobacco mosaic virus [3] it was 17.6%. Moreover, the inhibition of growth at 500 µg/mL with Tobacco mosaic virus [4] turned out to be 12.5%.
The matching figures for `COc1cc2cc(CN3CCC[C@H]3CBr)c3cc(OC)c(OC)cc3c2cc1OC`: 21.1%, 16.3%, 20.3% and 32.1%.
With `COc1cc2c(Br)c(CN3CCC[C@H]3C(=N)OC(C)(C)C)c3cc(OC)c(OC)cc3c2cc1OC`, the Activity was 42.2% in the assay on Tobacco mosaic virus [1], 40.3% in the assay on Tobacco mosaic virus [2] and 36.6% in the assay on Tobacco mosaic virus [3]. The inhibition of growth at 500 µg/mL in the assay on Tobacco mosaic virus [4] is 39.7%.
The like results for `CCN(CC)C(=O)[C@H]1CCCN1Cc1c(Br)c2cc(OC)c(OC)cc2c2cc(OC)c(OC)cc12` were, in that order, 27.6%, 30.2%, 21.3% and 33.3%.
The matching figures for `CCN(CC)C(=O)[C@@H]1CCCCN1Cc1c(Br)c2cc(OC)c(OC)cc2c2cc(OC)ccc12`: 34.3%, 26.4%, 25.2% and 30.7%.
